# pIC50: −log10 of the molar value. Active and inactive are the calls of the source. The rule behind the calls is not given here.
# Tests used:
# [1] = target: Focal adhesion kinase 1 (Homo sapiens, UniProt Q05397); experiment: Inhibition of FAK (unknown origin)
# [2] = target: Tyrosine-protein kinase Fes/Fps (Homo sapiens, UniProt P07332); experiment: Inhibition of Fes (unknown origin)
# [3] = target: Vascular endothelial growth factor receptor 1 (Homo sapiens, UniProt P17948); experiment: Inhibition of Flt1 (unknown origin)
# [4] = target: Beta-adrenergic receptor kinase 1 (Homo sapiens, UniProt P25098); experiment: Inhibition of GRK2 (unknown origin)
# Sequence of Beta-adrenergic receptor kinase 1 (P25098 whole entry): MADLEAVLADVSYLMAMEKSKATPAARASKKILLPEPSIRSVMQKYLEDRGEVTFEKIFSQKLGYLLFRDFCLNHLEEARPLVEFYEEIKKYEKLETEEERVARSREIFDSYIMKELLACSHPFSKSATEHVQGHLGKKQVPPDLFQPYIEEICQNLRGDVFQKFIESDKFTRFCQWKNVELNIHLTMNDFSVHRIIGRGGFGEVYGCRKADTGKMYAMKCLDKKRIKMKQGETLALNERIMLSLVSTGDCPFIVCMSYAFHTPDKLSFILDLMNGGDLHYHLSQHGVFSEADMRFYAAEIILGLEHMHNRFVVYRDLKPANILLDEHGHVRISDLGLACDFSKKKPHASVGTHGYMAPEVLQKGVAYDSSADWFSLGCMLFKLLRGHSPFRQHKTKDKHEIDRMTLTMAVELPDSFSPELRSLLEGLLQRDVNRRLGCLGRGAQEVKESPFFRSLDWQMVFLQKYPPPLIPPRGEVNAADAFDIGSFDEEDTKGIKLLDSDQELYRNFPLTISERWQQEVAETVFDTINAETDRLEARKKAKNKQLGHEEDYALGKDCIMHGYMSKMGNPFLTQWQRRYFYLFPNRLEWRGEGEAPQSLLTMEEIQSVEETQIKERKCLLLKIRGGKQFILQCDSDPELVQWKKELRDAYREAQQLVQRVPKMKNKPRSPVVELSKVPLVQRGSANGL
# [5] = target: Tyrosine-protein kinase JAK2 (Homo sapiens, UniProt O60674); experiment: Inhibition of JAK2 (unknown origin)
# Sequence of Tyrosine-protein kinase JAK2 (O60674 whole entry): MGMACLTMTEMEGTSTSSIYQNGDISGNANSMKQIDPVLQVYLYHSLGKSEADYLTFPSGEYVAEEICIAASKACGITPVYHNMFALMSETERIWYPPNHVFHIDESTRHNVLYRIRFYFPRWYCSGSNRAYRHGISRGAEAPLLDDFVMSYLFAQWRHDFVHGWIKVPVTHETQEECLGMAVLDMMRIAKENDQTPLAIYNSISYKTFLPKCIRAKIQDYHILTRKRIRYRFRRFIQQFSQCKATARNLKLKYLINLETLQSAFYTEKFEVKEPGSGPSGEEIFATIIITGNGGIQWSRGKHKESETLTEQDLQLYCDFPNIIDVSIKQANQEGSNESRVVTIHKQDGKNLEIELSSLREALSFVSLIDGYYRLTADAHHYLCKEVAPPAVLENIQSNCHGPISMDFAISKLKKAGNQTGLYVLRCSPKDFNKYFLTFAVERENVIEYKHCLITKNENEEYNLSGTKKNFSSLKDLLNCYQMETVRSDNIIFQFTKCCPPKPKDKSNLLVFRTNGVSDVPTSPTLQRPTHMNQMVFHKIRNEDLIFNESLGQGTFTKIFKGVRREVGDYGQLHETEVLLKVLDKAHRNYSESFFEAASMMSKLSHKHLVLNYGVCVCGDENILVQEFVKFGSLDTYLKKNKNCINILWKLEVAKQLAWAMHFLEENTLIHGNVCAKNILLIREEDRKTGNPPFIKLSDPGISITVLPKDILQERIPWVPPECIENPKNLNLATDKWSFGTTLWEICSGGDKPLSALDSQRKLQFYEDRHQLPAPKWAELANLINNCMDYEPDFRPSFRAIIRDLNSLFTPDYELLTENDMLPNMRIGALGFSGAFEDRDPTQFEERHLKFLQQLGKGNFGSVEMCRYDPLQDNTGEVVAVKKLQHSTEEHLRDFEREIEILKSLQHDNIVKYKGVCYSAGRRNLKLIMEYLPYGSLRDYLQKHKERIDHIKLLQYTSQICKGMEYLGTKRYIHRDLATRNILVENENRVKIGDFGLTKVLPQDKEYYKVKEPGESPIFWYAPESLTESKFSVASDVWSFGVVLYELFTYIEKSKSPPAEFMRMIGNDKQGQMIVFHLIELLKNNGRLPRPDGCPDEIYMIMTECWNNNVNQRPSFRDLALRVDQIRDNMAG
# [6] = target: Tyrosine-protein kinase Lck (Homo sapiens, UniProt P06239); experiment: Inhibition of Lck (unknown origin)
# [7] = target: MAP kinase-activated protein kinase 2 (Homo sapiens, UniProt P49137); experiment: Inhibition of MAPKAP2 (unknown origin)
# Sequence of MAP kinase-activated protein kinase 2 (P49137 whole entry): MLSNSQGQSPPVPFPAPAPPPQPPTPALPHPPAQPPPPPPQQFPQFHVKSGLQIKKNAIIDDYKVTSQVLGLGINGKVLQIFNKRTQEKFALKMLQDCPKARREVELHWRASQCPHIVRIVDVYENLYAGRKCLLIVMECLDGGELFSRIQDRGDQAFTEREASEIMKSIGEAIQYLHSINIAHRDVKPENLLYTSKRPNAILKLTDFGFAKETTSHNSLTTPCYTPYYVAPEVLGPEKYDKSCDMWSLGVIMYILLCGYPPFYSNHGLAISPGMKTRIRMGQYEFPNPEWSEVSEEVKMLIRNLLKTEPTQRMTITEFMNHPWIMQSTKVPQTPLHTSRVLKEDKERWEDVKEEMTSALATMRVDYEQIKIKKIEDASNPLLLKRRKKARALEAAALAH
# [8] = target: Misshapen-like kinase 1 (Homo sapiens, UniProt Q8N4C8); experiment: Inhibition of MINK (unknown origin)
# [9] = target: Ribosomal protein S6 kinase beta-1 (Homo sapiens, UniProt P23443); experiment: Inhibition of p70S6K (unknown origin)
# Sequence of Ribosomal protein S6 kinase beta-1 (P23443 whole entry, the tested form may be a part): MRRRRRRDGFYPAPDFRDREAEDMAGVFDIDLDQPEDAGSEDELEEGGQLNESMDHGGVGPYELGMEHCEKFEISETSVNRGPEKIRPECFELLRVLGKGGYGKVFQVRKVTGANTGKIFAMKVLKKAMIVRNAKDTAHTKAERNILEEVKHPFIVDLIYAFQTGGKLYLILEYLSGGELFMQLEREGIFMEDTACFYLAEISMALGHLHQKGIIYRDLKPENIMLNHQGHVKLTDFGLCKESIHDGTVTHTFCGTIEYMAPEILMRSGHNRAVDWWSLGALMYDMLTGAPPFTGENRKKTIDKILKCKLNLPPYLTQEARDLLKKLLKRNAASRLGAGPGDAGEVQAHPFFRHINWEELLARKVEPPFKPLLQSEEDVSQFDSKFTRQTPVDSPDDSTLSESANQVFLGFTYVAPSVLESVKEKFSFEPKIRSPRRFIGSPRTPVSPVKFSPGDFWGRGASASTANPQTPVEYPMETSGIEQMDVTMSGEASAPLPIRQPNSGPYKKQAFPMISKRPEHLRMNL
# [10] = target: PAS domain-containing serine/threonine-protein kinase (Homo sapiens, UniProt Q96RG2); experiment: Inhibition of PASK (unknown origin)
# Sequence of PAS domain-containing serine/threonine-protein kinase (Q96RG2 whole entry, the tested form may be a part, canonical isoform): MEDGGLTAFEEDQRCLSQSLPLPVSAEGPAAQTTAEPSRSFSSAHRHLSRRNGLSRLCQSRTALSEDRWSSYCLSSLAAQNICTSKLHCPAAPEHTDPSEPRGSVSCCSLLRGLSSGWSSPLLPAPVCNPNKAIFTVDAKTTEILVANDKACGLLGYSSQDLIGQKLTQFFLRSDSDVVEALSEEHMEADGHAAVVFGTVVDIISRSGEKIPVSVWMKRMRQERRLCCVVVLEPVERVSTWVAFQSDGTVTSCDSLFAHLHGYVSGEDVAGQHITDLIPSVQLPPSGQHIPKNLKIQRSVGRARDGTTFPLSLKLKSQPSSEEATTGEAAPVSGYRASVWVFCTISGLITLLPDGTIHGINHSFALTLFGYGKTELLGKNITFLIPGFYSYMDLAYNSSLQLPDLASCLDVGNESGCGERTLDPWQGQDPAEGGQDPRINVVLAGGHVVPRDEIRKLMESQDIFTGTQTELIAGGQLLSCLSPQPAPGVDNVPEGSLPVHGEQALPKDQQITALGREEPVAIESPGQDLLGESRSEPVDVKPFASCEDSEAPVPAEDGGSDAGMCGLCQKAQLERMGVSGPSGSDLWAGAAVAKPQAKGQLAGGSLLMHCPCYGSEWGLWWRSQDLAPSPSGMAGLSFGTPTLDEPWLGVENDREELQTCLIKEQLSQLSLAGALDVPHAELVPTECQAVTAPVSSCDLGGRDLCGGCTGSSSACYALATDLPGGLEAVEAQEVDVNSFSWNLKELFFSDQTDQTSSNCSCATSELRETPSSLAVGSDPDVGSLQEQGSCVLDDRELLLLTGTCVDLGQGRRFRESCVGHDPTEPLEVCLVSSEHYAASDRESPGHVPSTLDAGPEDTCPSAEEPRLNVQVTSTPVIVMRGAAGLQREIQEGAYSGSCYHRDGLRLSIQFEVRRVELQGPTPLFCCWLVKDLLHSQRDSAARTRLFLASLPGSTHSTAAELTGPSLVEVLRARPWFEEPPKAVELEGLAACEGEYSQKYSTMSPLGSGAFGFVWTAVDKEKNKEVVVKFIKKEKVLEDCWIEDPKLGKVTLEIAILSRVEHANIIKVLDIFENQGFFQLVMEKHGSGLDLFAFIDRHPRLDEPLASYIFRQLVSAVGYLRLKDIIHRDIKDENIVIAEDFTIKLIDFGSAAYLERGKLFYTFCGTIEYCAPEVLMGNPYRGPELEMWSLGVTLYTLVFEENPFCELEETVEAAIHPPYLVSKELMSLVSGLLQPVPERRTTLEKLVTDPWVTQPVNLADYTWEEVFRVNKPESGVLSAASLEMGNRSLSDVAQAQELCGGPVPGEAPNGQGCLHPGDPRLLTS
# [11] = target: Phosphatidylinositol 4,5-bisphosphate 3-kinase catalytic subunit beta isoform (Homo sapiens, UniProt P42338); experiment: Inhibition of PI3Kbeta (unknown origin)
# [12] = test system: MOLM-13; experiment: Antitumor activity against human MOLM-13 cells harboring FLT3 Y599_D600insFDFREYE and c-Cbl E366_Q409del mutant xenografted in mouse assessed as tumor growth inhibition at 10 mg/kg, po; format: functional; conditions: read-out: TGI
# Outline: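 Human tumor xenografts in mice were dosed orally at the indicated mg/kg. Tumor volume was measured with calipers as (L×W×W)/2. %TGI = 100 × [1 − (AUC treatment/d)/(AUC vehicle/d)], using the area under the fitted tumor-growth curve per day for each dose group relative to vehicle.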
# [13] = test system: HCT-116; experiment: Antitumor activity against human HCT-116 cells harboring KRAS G13D/PIK3CA […]/CTNNB1 S45del/CDKN2A G23fs mutant xenografted in mouse assessed as tumor growth inhibition at 10 mg/kg, po; format: functional; conditions: read-out: TGI
# Outline: (§1)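 Single-agent dose ranging in human tumor xenograft mice at 2.5, 5 or 10 mg/kg oral. Tumor volume was measured by caliper as (L×W×W)/2. %TGI = 100×[1 − AUC(treatment/d)/AUC(vehicle/d)] from the fitted growth curve per dose group, relative to vehicle.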
# [14] = test system: FaDu; experiment: Antitumor activity against human FaDu cells harboring SMAD4 del/TP53 R248L/CDKN2A mutant xenografted in mouse assessed as tumor growth inhibition at 2.5 mg/kg, po; format: functional; conditions: read-out: TGI; outline: as §1
# [15] = Antitumor activity against human A375.X1 cells harboring BRAF V600E/CDKN2A E61 mutant xenografted in mouse assessed as tumor growth inhibition at 10 mg/kg, po; format: functional; conditions: A375.X1, read-out: TGI; outline: as §1
# [16] = test system: EBC-1; experiment: Antitumor activity against human EBC-1 cells harboring MET amp and EGFR G719S/L858R mutant xenografted in mouse assessed as tumor growth inhibition at 5 mg/kg, po; format: functional; conditions: read-out: TGI; outline: as §1
# [17] = test system: NCI-H2122; experiment: Antitumor activity against human NCI-H2122 cells harboring KRAS […]/LKB1 P281/TP53Q61L/C176Fl/CDKN2A mutant xenografted in mouse assessed as tumor growth inhibition at 10 mg/kg, po; format: functional; conditions: read-out: TGI
# Outline: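 NCI-H2122 (KRAS G12C) NSCLC xenografts in mice were dosed orally once daily for 21 consecutive days. Tumor volume was measured with calipers as (L×W×W)/2, and body weight was tracked. %TGI was derived from the area under the fitted growth curve per day versus vehicle. Group means with SEM were reported.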
# [18] = test system: MIA PaCa-2; experiment: Antitumor activity against human MIA PaCa-2 cells harboring KRAS G12C/NOTCH1 L2458V mutant xenografted in mouse assessed as tumor growth inhibition at 10 mg/kg, po; format: functional; conditions: read-out: TGI; outline: as §1
# [19] = test system: NCI-H2122; experiment: Antitumor activity against human NCI-H2122 cells xenografted in mouse assessed as reduction in ERK phosphorylation at 1 to 10 mg/kg, po administered for 3 days and measured at 8 hrs by Western blot analysis; format: functional; parameters: scale not given: the % may be the effect or the level left; conditions: time 80 hrs
# Outline: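 NCI-H2122 xenograft mice received 3 daily oral doses of 1, 3, 5 or 10 mg/kg. Tumors were collected 2, 8 and 24 h after the last dose, pulverized on dry ice and lysed. Lysates were run on 4–12% SDS-PAGE and transferred to nitrocellulose. p-ERK1/2 and t-ERK1/2 bands were quantified on an Odyssey imager and expressed relative to vehicle-treated mice (0 h).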
# [20] = test system: 888-mel; experiment: Antiproliferative activity against human 888-mel cells harboring BRAF V600E mutant assessed as reduction in cell viability incubated for 96 hrs in presence of 4-(2-(1H-indazol-4-yl)-6-((4-(methylsulfonyl)piperazin-1-yl)methyl)thieno[3,2-d]pyrimidin-4-yl)morpholine; format: functional, cell-based
# [21] = Antiproliferative activity against human Mel 928 cells assessed reduction in cell viability incubated for 4 days in presence of 4-(2-(1H-indazol-4-yl)-6-((4-(methylsulfonyl)piperazin-1-yl)methyl)thieno[3,2-d]pyrimidin-4-yl)morpholine by celltiter-glo assay; format: functional; conditions: time 4 day
# Outline: (§2)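 4-day CellTiter-Glo viability read-out on melanoma lines, cells exposed to increasing concentrations of each inhibitor alone and in combination.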
# [22] = test system: C32; experiment: Antiproliferative activity against human C32 cells assessed reduction in cell viability incubated for 4 days in presence of 4-(2-(1H-indazol-4-yl)-6-((4-(methylsulfonyl)piperazin-1-yl)methyl)thieno[3,2-d]pyrimidin-4-yl)morpholine by celltiter-glo assay; format: functional; conditions: time 4 day; outline: as §2
# [23] = test system: DLD-1; experiment: Antitumor activity against human DLD-1 cells xenografted in mouse assessed as tumor growth inhibition at 10 mg/kg, po administered every third day for 21 days in presence of 4-(2-(1H-indazol-4-yl)-6-((4-(methylsulfonyl)piperazin-1-yl)methyl)thieno[3,2-d]pyrimidin-4-yl)morpholine; format: functional; conditions: DLD-1, 504 h, time 21 day, read-out: TGI
# Outline: (§3)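 Human tumor xenografts in mice. Drugs given orally, as single agents or combined with the PI3K inhibitor. Schedules were daily (QD) or every third day (Q3D) over 21 days. Tumor volume was measured by caliper as (L×W×W)/2. %TGI = 100×[1 − AUC(treatment/d)/AUC(vehicle/d)] from fitted growth curves, with group means. Tumor lysates were immunoblotted for pS6.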
# [24] = test system: NCI-H2122; experiment: Antitumor activity against human NCI-H2122 cells xenografted in mouse assessed as tumor growth inhibition at 15 mg/kg, po administered every third day for 21 days; format: functional; conditions: NCI-H2122, 504 h, time 21 day, read-out: TGI
# Outline: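 Dosing was oral, every third day (Q3D) across 21 days, with single agents or the MEK plus PI3K combination in NCI-H2122 xenograft mice. Tumor volume was calculated as (L×W×W)/2 from caliper measurements. %TGI was derived from fitted-curve AUC per day relative to vehicle, with body weight monitored.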
# [25] = test system: A2058; experiment: Antitumor activity against human A2058 cells harboring BRAF V600E/PTEN deletion mutant xenografted in mouse assessed as suppression of S6 phosphorylation at 15 mg/kg, po administered every third day for 21 days and measured after 72 hrs post dose in presence of 4-(2-(1H-indazol-4-yl)-6-((4-(methylsulfonyl)piperazin-1-yl)methyl)thieno[3,2-d]pyrimidin-4-yl)morpholine by Western blot analysis; format: functional, organism-based; conditions: time 576.0 hrs; outline: as §3
# Sequence of Tyrosine-protein kinase Fes/Fps (P07332 whole entry): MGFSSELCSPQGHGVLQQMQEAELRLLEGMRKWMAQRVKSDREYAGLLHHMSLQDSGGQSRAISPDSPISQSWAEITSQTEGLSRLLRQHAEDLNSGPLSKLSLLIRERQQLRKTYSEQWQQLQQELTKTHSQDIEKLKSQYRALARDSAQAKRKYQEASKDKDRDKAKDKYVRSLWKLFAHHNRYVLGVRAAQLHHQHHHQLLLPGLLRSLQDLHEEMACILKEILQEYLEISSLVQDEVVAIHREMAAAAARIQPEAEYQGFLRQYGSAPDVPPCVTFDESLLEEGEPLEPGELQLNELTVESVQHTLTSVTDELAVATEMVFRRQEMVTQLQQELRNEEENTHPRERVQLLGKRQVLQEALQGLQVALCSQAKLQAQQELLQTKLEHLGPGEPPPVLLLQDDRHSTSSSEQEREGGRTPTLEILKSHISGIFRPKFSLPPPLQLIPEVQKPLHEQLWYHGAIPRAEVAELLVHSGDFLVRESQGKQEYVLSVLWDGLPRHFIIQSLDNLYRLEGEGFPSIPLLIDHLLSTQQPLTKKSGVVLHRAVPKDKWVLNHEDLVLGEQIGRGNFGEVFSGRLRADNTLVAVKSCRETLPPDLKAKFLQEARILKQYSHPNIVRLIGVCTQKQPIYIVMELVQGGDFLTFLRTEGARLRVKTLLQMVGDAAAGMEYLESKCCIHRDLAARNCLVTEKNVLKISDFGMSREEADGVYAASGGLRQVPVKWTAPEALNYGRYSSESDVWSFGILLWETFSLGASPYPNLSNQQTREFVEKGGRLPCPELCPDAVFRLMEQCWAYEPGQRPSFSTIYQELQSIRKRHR
smiles,measurement,setting,value
O=C(c1ccc(F)c(F)c1Nc1ccc(I)cc1F)N1CC(O)([C@@H]2CCCCN2)C1 [COBIMETINIB],pIC50,[1],< 5.00
same,pIC50,[2],< 5.00
same,pIC50,[3],< 5.00
same,pIC50,[4],< 5.00
same,pIC50,[5],< 5.00
same,pIC50,[6],< 5.00
same,pIC50,[7],< 5.00
same,pIC50,[8],< 5.00
same,pIC50,[9],< 5.00
same,pIC50,[10],< 5.00
same,pIC50,[11],< 5.00
same,inhibition in vivo at 10 mg/kg,[12],36%
same,inhibition in vivo at 10 mg/kg,[13],84.5%
same,inhibition in vivo at 2.5 mg/kg,[14],4%
same,inhibition in vivo at 10 mg/kg,[15],104%
same,inhibition in vivo at 5 mg/kg,[16],7%
same,inhibition in vivo at 10 mg/kg,[17],80%
same,inhibition in vivo at 10 mg/kg,[18],12%
same,Activity,[19],83%
same,Activity,[20],inactive
same,Activity,[21],60%
same,Activity,[22],60%
same,inhibition in vivo at 10 mg/kg,[23],72%
same,inhibition in vivo at 15 mg/kg,[24],71%
same,Activity,[25],Active

# From ChEMBL document CHEMBL5678805, “Intermittent administration of MEK inhibitor GDC-0973 plus PI3K inhibitor GDC-0941 triggers robust apoptosis and tumor growth inhibition” (Cancer Res, 2012)
